Measurements as given in ChEMBL document CHEMBL1177719 (J Med Chem, 2010).
Calls of active or inactive are those of the source. The calls are words filed in the database; no cut-off is given here.

Tests used:
[1] = test system: RAW264.7; test: Inhibition of LPS-induced COX2 expression in mouse RAW264.7 cells at 34 uM treated 15 mins before LPS challenge measured after 18 hrs by Western blotting relative to control; format: functional
Summary of the method: (§1)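 RAW 264.7 cells pretreated 15 min with compound (34 μM), then LPS 1 μg/mL for 18 h. Lysates (30 μg protein) run on 8% SDS-PAGE and transferred to PVDF. Blocked in 5% milk/TBST, probed for iNOS and COX-2 with HRP secondary, ECL detection, β-actin internal control. Band density relative to LPS-treated control; duplicate experiments.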

[2] = target: T1, Nitric oxide synthase, inducible (Mus musculus) (UniProt P29477); test: Inhibition of iNOS-mediated nitric oxide production in LPS-stimulated mouse RAW 264.7 cells at 34 uM pretreated 30 mins before LPS challenge measured after 20 hrs by Griess reaction method relative to control; format: cell-based
T1 sequence (whole entry): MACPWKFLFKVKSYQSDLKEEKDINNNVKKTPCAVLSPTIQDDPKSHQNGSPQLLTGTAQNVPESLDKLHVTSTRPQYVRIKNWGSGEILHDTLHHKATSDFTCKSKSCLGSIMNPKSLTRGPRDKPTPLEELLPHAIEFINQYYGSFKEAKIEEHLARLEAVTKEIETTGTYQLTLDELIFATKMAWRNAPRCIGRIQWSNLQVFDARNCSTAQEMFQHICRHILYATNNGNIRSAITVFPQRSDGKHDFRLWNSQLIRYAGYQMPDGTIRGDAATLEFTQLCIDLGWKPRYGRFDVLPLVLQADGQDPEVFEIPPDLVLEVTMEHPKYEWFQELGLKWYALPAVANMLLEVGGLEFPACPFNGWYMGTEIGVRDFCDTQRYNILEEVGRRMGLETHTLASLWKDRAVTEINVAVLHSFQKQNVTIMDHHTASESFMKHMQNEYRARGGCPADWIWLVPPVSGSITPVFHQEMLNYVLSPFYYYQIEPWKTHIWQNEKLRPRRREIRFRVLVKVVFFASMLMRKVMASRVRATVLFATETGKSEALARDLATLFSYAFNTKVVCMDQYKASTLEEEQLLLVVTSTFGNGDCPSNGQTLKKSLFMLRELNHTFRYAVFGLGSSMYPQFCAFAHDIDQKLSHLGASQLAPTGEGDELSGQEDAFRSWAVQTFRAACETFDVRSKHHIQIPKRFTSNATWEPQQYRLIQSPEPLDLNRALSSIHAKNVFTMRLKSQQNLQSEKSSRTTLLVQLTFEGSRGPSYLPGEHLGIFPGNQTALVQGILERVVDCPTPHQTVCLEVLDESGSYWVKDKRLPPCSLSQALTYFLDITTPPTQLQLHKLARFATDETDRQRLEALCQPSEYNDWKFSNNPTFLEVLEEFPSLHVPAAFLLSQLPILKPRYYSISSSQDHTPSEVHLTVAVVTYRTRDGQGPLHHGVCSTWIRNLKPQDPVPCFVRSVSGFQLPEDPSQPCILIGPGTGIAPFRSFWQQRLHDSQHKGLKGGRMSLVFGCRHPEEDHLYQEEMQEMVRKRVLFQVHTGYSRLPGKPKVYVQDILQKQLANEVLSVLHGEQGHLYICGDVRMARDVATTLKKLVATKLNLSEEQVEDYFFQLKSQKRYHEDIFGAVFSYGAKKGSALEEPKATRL

[3] = Antioxidant activity assessed as nitric oxide scavenging activity at 60 uM; format: functional
Summary of the method: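 Compounds diluted tenfold in PBS and incubated with sodium nitroprusside (final compound 60 μM, SNP 5 mM) for 3 h at room temperature. Nitrite measured by Griess reagent, absorbance 540 nm. % inhibition given as average of triplicates ± standard deviation.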

[4] = target: NAD(P)H dehydrogenase [quinone] 1 (Mus musculus) (UniProt Q64669); test: Induction of quinone reductase 1 in mouse Hepa 1c1c7 cells assessed as drug level required to double enzyme activity by MTT assay
[5] = test system: HEK293; test: Cytotoxicity against human HEK293 cells at 34 uM; format: cell-based; conditions: hek293, 34 µM
[6] = target: T2, Aromatase (Homo sapiens, UniProt P11511); conditions: read-out: INH
T2 sequence (P11511 whole entry): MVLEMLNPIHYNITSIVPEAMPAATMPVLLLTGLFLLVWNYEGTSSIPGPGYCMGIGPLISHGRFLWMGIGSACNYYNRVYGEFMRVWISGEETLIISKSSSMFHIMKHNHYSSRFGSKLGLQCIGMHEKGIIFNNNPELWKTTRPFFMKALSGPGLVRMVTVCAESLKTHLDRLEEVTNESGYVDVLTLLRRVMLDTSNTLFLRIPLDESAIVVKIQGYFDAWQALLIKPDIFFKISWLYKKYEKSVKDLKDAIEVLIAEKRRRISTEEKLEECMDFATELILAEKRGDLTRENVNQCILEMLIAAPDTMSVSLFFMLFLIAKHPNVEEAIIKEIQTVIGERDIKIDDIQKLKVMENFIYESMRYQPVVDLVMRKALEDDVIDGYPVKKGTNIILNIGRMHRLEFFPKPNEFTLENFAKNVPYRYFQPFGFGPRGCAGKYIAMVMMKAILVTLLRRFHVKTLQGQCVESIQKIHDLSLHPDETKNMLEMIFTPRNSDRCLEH

[7] = Antioxidant activity assessed as DPPH scavenging activity at 340 uM after 30 mins; format: functional
[8] = target: T3, Prostaglandin G/H synthase 1 (Ovis aries) (UniProt P05979); test: Inhibition of sheep seminal vesicles COX1 assessed as PGE2 production at 34 uM after 10 mins by ELISA relative to control
T3 sequence (whole entry): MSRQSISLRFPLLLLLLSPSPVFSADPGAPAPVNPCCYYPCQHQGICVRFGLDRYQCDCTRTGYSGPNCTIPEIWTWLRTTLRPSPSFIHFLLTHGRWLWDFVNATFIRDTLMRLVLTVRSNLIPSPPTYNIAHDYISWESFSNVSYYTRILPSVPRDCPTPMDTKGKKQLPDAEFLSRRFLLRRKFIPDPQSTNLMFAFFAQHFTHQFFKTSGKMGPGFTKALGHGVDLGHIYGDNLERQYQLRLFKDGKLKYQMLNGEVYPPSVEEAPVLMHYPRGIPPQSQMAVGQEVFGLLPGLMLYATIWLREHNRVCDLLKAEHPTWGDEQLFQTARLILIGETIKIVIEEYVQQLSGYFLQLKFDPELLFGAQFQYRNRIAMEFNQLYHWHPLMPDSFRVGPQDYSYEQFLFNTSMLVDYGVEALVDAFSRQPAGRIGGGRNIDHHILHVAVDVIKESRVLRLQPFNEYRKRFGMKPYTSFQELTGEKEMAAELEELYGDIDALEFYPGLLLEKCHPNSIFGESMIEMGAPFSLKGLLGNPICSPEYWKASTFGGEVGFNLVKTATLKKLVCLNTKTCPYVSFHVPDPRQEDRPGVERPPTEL
Summary of the method: (§2)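 Sheep seminal vesicle COX-1; reaction started with arachidonic acid, 10 min at room temperature, stopped with 27.8 μM indomethacin. PGE₂ quantified by competitive ELISA (PGE₂-acetylcholinesterase tracer, Ellman's reagent, 412 nm) against a PGE₂ standard curve. Result as % of solvent control; IC₅₀ from dose-response curves.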

[9] = test system: RAW264.7; test: Inhibition of LPS-induced COX2 expression in mouse RAW264.7 cells at 34 uM treated 15 mins before LPS challenge measured after 18 hrs by immunoblotting; format: functional, cell-based
Summary of the method: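 RAW 264.7 cells pretreated with samples 15 min, then LPS 1 μg/mL for 18 h. Lysates (30 μg protein) run on 8% SDS-PAGE, transferred to PVDF, probed with primary and HRP secondary antibodies, ECL detection. β-actin internal control; band density quantified relative to the LPS-only control; duplicate experiment.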

[10] = test system: HEK293; test: Inhibition of TNF-alpha-induced NF-kappaB activity expressed in HEK293 cells at 34 uM after 48 hrs by luciferase reporter gene assay relative to control; format: cell-based
Summary of the method: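 Stably transfected 293 cells carrying an NFκB response element–luciferase reporter, exposed to TNFα plus compound for 48 h, then assayed for luciferase. Activity expressed as % of TNFα-treated control. IC₅₀ from five serial dilutions, mean of two experiments.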

[11] = target: T1, Nitric oxide synthase, inducible (Mus musculus); test: Inhibition of iNOS-mediated nitric oxide production in mouse RAW 264.7 cells at 34 uM pretreated 30 mins measured after 20 hrs by Griess reaction method relative to control; format: cell-based
Summary of the method: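 RAW 264.7 macrophages seeded at 1 × 10⁵ cells/well for 24 h. Compounds in phenol red-free DMEM added 30 min before LPS (1 μg/mL), then 20 h further incubation. Nitrite in medium measured by Griess reagent at 540 nm against a sodium nitrite standard curve; inhibition at 34 μM.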

[12] = test system: RAW264.7; test: Inhibition of LPS-induced iNOS expression in mouse RAW264.7 cells at 34 uM treated 15 mins before LPS challenge measured after 18 hrs by Western blotting; format: functional, cell-based; summary of the method: as §1
[13] = test system: KB; test: Cytotoxicity against human KB cells assessed as cell survival at 20 ug/ml after 72 hrs by sulforhodamine B method; format: functional; conditions: read-out: Activity
Summary of the method: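 Sulforhodamine B assay. KB or MCF7 cells plated with samples and held 72 h at 37 °C, 5% CO₂. Fixed 1 h in 10% trichloroacetic acid, stained with 0.4% SRB in 1% acetic acid, dye taken up in 10 mM Tris.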

[14] = test system: HL-60; test: Cell cycle arrest in human HL60 cells assessed as accumulation at sub-G1 phase at 34 uM after 24 hrs by flow cytometry; format: functional
Summary of the method: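 HL-60 cells (2 × 10⁵/well) exposed to samples for 24 h, then stained with NIM-DAPI nuclear isolation medium. Read by flow cytometry under UV excitation; percentage of cells in subG₁ taken from the DNA histogram.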

[15] = target: T4, Prostaglandin G/H synthase 1 (Ovis aries, UniProt P05979); test: Inhibition of sheep seminal vesicles COX1 assessed as PGE2 production after 10 mins by ELISA; summary of the method: as §2
T4 sequence (P05979 whole entry): T3 sequence (whole entry)

[16] = target: T5, Nitric oxide synthase, inducible (Mus musculus, UniProt P29477)
T5 sequence (P29477 whole entry): T1 sequence (whole entry)

[17] = test system: MCF7; test: Cellular uptake in human MCF7 cells assessed per millions cells at 50 uM after 24 hrs by LC/MS/MS analysis; format: ADME, cell-based; conditions: mcf7, 24 h

Sequence of NAD(P)H dehydrogenase [quinone] 1 (Mus musculus) (Q64669 whole entry): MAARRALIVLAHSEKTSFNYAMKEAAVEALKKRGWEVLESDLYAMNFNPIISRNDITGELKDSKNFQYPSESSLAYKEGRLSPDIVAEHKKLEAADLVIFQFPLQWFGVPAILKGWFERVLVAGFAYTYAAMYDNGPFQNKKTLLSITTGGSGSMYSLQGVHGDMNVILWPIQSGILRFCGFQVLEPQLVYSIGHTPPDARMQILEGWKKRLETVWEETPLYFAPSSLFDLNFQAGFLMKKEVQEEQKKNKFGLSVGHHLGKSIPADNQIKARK

Structure (SMILES) | fold change (FC) [1] | inhibition [2] [%] | Activity [3] [%] | CD [4] [µM] | Activity [5] | inhibition at 34 µM [6] [%] | inhibition [7] [%] | inhibition [8] [%] | inhibition [9] | inhibition [10] [%] | Activity [11] | inhibition [12] | viability at 20 µg/mL [13] [%] | Activity [14] [%] | IC50 [15] [µM] | IC50 [16] [µM] | Drug uptake [17] [pmol]
O=S(=O)([O-])Oc1ccc(/C=C/c2cc(O)cc(OS(=O)(=O)[O-])c2)cc1.[K+].[K+] | 0.6 | 41.7 | 0 | > 10.1 | Non-toxic | 22.5 | 6.8 | 23.3 | inactive | 53.4 | inactive |  |  |  |  |  | 
Oc1ccc(/C=C/c2cc(O)cc(O)c2)cc1 [RESVERATROL] |  |  |  |  | Non-toxic |  |  | 75.2 | inactive | 75.7 |  | Active | 47.8 | 24.9 | 6.65 | 15 | 54.7
